Source: ChEMBL document CHEMBL4402547, “Synthesis and Pharmacological Characterization of Conformationally Restricted Retigabine Analogues as Novel Neuronal Kv7 Channel Activators” (J Med Chem, 2020)
Calls of active or inactive are those of the source. No cut-off for these calls is given here.

Tests used:
[1] = molecular target: T1, Voltage-gated potassium channel, KQT; KCNQ2(Kv7.2)/KCNQ3(Kv7.3) (Homo sapiens) (UniProt O43526+O43525); assay: Activation of human Kv7.2/Kv7.3 expressed in CHO cells assessed as delta V at 10 uM by whole cell patch clamp electrophysiology assay; format: cell-based
[2] = molecular target: CYP450 (phase 1 metabolism) (Homo sapiens, UniProt P04798+P05177+P05181+P08684+P10632+P10635+P11509+P11712+P13584+P20813+P20815+P20853+P24462+P24903+P33260+P33261+P51589+P78329+P98187+Q02928+Q08477+Q16678+Q16696+Q5TCH4+Q6VVX0+Q7Z449+Q8TAV3+Q96SQ9+Q9HB55); assay: Drug metabolism in human liver S9 fractions assessed as CYP450-mediated phase 1 metabolism at 1 mM preincubated for 5 mins followed by NADPH addition and measured after 60 mins by RP-UHPLC-DAD analysis relative to control; format: ADME, subcellular; settings: read-out: Drug metabolism
Summary of the method: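 Drug (1 mM stock, 2 μL) incubated with pooled human liver S9 fraction in 100 mM phosphate buffer pH 7.4. After 5 min preincubation, NADPH added and mixture kept 60 min at 37°C. Stopped with ice-cold methanol, centrifuged, supernatant analysed by RP-UHPLC-DAD. % turnover = 100 − (60 min/0 min concentration × 100). Controls: no-NADPH, and testosterone, 7-hydroxycoumarin, p-aminobenzoic acid.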

NAT (phase 2 metabolism) = assay: Drug metabolism in human liver S9 fractions assessed as assessed as NAT-mediated phase 2 metabolism at 1 mM preincubated for 5 mins followed by NADPH addition and measured after 60 mins by RP-UHPLC-DAD analysis relative to control; format: ADME, subcellular; settings: read-out: Drug metabolism
Summary of the method: (§1)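 Compound (2 μL of 1 mM stock) in 100 mM phosphate buffer pH 7.4 with pooled human liver S9, preincubated 5 min, then NADPH added, 37°C for 60 min. For UGT: 5 mM UDPGA, alamethicin, 1 mM MgCl added; for NAT: 2 mM DTT, sulfamethazine, 4.5 mM acetyl DL-carnitine, 0.1 U/mL carnitine acetyltransferase. Stopped with ice-cold methanol; RP-UHPLC-DAD; % turnover = 100 − (60 min/0 min concentration × 100).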

[3] = molecular target: Potassium voltage-gated channel subfamily KQT member 5 (Homo sapiens, UniProt Q9NR82); assay: Activation of human Kv7.5 expressed in CHO cells assessed as increase in channel current amplitude by whole cell patch clamp electrophysiology assay; format: cell-based
Chain of Potassium voltage-gated channel subfamily KQT member 5 (Q9NR82 whole entry): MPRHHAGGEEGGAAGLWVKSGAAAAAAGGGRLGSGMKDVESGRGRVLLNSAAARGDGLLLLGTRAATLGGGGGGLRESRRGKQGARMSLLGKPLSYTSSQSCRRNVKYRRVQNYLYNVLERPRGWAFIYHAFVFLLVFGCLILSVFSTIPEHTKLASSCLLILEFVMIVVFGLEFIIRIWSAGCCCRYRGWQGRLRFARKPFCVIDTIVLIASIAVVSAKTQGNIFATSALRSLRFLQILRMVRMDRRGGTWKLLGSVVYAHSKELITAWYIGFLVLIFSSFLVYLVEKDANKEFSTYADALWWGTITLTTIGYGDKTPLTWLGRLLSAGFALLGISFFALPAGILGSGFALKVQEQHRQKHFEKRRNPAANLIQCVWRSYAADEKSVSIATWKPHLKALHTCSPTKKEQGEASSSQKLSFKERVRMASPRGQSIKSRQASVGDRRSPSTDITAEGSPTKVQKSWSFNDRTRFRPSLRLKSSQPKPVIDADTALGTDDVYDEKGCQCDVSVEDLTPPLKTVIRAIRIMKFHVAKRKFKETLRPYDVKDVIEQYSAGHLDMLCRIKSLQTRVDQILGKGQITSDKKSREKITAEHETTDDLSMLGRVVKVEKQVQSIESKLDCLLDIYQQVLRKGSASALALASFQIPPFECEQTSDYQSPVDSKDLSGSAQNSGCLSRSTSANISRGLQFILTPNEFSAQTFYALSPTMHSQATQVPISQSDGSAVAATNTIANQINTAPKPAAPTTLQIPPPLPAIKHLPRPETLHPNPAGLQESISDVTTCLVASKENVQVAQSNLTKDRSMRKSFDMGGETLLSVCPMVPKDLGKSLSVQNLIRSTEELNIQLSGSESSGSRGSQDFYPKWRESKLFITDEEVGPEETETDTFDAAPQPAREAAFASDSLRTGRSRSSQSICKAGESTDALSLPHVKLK

[4] = molecular target: T2, Potassium voltage-gated channel subfamily KQT member 2 (Homo sapiens, UniProt O43526); assay: Activation of human Kv7.2 expressed in CHO cells assessed as maximal steady-state increase in current amplitude at 10 uM measured after 200 secs at holding potential of -40 mV by whole cell patch clamp electrophysiology assay; format: cell-based
T2 sequence (O43526 whole entry): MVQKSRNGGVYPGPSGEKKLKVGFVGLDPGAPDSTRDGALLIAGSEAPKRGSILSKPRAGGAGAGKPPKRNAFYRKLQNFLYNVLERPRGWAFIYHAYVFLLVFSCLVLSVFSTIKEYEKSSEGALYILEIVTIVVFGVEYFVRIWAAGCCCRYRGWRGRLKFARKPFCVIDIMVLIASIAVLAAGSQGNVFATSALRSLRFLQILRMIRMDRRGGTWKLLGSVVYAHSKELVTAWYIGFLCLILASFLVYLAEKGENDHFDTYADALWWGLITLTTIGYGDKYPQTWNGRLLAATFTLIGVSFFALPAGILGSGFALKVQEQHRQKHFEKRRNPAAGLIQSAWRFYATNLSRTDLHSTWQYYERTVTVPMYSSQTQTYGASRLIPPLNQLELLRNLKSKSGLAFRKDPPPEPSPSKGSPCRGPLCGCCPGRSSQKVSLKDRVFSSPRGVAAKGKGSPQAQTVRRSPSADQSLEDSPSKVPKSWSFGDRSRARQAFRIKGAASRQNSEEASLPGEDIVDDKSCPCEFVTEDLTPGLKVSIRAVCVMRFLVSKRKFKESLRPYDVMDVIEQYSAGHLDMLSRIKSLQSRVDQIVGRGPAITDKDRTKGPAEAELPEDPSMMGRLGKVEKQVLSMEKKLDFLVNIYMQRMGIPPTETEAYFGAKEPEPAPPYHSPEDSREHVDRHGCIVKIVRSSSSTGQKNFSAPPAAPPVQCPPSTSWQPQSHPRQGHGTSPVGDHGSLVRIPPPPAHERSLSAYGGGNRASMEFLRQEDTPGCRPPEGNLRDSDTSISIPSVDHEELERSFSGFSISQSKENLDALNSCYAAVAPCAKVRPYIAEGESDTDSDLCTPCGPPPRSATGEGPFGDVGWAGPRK

[5] = molecular target: T2, Potassium voltage-gated channel subfamily KQT member 2; assay: Activation of human Kv7.2 expressed in CHO cells assessed as current amplitude at 10 uM measured after 200 secs upon drug wash-out at holding potential of -40 mV by whole cell patch clamp electrophysiology assay; format: cell-based
[6] = molecular target: T1, Voltage-gated potassium channel, KQT; KCNQ2(Kv7.2)/KCNQ3(Kv7.3) (Homo sapiens); assay: Activation of human Kv7.2/Kv7.3 expressed in CHO cells assessed as increase in channel current amplitude by whole cell patch clamp electrophysiology assay; format: cell-based
Summary of the method: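 Human Kv7.2 plus Kv7.3 cDNAs co-transfected into CHO cells; whole-cell patch clamp at 20–22°C, extracellular solution pH 7.4. Drug applied at 0.01–10 μM to test concentration-dependent current increase.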

[7] = Photostability of compound in pH 7.4 buffer assessed as compound degradation at 100 ug/ml incubated for 6 hrs under natural solar light-irradiation by HPLC analysis relative to control
Summary of the method: (§2)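 DMSO solutions diluted in pH 7.4 buffer, held in 1 cm quartz cells and exposed to natural daylight. Light-shielded controls kept at 37°C in foil. Aliquots drawn at set intervals and parent compound loss measured by UHPLC: C18 column, 0.1% TFA water/acetonitrile gradient, 45°C, detection at 254 nm.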

[8] = Lipophilicity, log P of the compound; format: physicochemical; settings: octanol/water
[9] = molecular target: T2, Potassium voltage-gated channel subfamily KQT member 2; assay: Activation of human Kv7.2 expressed in CHO cells assessed as increase in current amplitude at 10 uM measured at holding potential of 0 mV by whole cell patch clamp electrophysiology assay relative to control; format: cell-based
Summary of the method: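 Transiently transfected CHO cells expressing human Kv7.2, whole-cell patch clamp at 20–22°C in HEPES-buffered saline pH 7.4. Cells held at −80 mV and ramped −80 to +20 mV over 3 s, before and during 10 μM drug. Ramp current at 0 mV taken as drug/control ratio; mean ± SEM of ≥3 cells, ≥2 transfections.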

UGT (phase 2 metabolism) = UGT (phase 2 metabolism) (Homo sapiens, UniProt O60656+O75310+O75795+P06133+P0DTE4+P0DTE5+P16662+P19224+P22309+P22310+P35503+P35504+P36537+P54855+Q6UWM9+Q9BY64+Q9HAW7+Q9HAW8+Q9HAW9); assay: Drug metabolism in human liver S9 fractions assessed as assessed as UGT-mediated phase 2 metabolism at 1 mM preincubated for 5 mins followed by NADPH addition and measured after 60 mins by RP-UHPLC-DAD analysis relative to control; format: ADME, subcellular; settings: read-out: Drug metabolism; summary of the method: as §1
[10] = system: Potassium voltage-gated channel subfamily KQT member 2 (Homo sapiens), O43526 [W236L]; assay: Activation of human Kv7.2 W236L mutant expressed in CHO cells assessed as channel current amplitude at 10 uM measured at holding potential of -40 mV by whole cell patch clamp electrophysiology assay; format: cell-based
Chain of Potassium voltage-gated channel subfamily KQT member 2 (Homo sapiens), O43526 [W236L] (O43526 whole entry W236L, the tested form may be a part): as the sequence (O43526 whole entry) above, with W236L counted along it
Summary of the method: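 CHO cells transiently co-transfected (Lipofectamine 2000, 4 μg total cDNA, EGFP marker) with human channel cDNA in pcDNA3.1, recorded 24 h later. Whole-cell patch clamp at 20–22°C, 3–5 MΩ pipettes, perfused extracellular solution pH 7.4. Held at −80 mV; 3-s ramps −80 to +20 mV ± 10 μM drug. Current at −40 mV with vs without drug expressed as ratio; ≥3 cells from ≥2 transfections, mean ± SEM.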

[11] = Photostability of compound in pH 7.4 buffer assessed as compound degradation at 100 ug/ml incubated for 2 hrs under natural solar light-irradiation by HPLC analysis relative to control; summary of the method: as §2
[12] = molecular target: T2, Potassium voltage-gated channel subfamily KQT member 2; assay: Activation of human Kv7.2 expressed in CHO cells assessed as half-activation voltage at 0.03 uM in constant voltage pulse by whole cell patch clamp electrophysiology assay (reference value: -38.2 +/- 2 mV); format: cell-based
Summary of the method: (§3)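 Transiently transfected CHO cells (human Kv7.2 cDNA in pcDNA3.1, EGFP marker), recorded 24 h post-transfection by whole-cell patch clamp at 20–22°C; extracellular solution in mM 138 NaCl, 2 CaCl₂, 5.4 KCl, 1 MgCl₂, 10 glucose, 10 HEPES, pH 7.4. Constant voltage pulses before and after 0.03 μM compound; conductance/voltage curves fitted to double Boltzmann for V1/2 and maximal conductance.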

[13] = molecular target: T2, Potassium voltage-gated channel subfamily KQT member 2; assay: Activation of human Kv7.2 expressed in CHO cells assessed as increase in maximal channel conductance at 0.03 uM in constant voltage pulses by whole cell patch clamp electrophysiology assay; format: cell-based; summary of the method: as §3

Row | Structure (SMILES) | Activity [1] [mV] | metabolised at 1 h, 1000 µM [2] [%] | metabolised at 1 h, 1000 µM (NAT (phase 2 metabolism)) [%] | EC50 [3] [µM] | Activity [4] | Activity [5] | Activity [6] | Drug degradation [7] [%] | logP [8] | Activity [9] | metabolised at 1 h, 1000 µM (UGT (phase 2 metabolism)) [%] | Activity [10] | Drug degradation [11] [%] | V1/2 [12] [mV] | Activity [13] | Ratio [9]
1 | CC(C)(C)CC(=O)Nc1ccc2c(ccn2Cc2ccc(C(F)(F)F)cc2)c1 | -20 | 17.3 | 12.7 | 0.35 | Active | inactive | Dose-dependent effect | 8.45 | 5.58 | Active | 7.42 | inactive | 0.96 |  |  | 
2 | CCCCCCC(=O)Nc1ccc2c(ccn2Cc2ccc(C(F)(F)F)cc2)c1 | -25.4 | 48.7 |  | 1.07 | Active | inactive | Dose-dependent effect | 9.15 | 6.83 | Active |  | inactive | 1.36 | -38.2 | Active | 
3 | CCOC(=O)Nc1ccc(NCc2ccc(F)cc2)cc1N [EZOGABINE] | -26.8 | 3.11 | 3.41 | 0.8 |  |  |  | 43.5 to 47.3 |  |  | 11.4 | inactive | 9.65 | -24.4 | inactive | 2
